Laboratory results published in ChEMBL document CHEMBL1153991, “Anthranilamide-based N,N-dialkylbenzamidines as potent and orally bioavailable factor Xa inhibitors: P4 SAR” (Bioorg Med Chem Lett, 2009).

Tests used:
[1] = Oral bioavailability in rat; type: ADME, organism-based; conditions: in vivo
Plasma = assay: Anticoagulant activity in human plasma assessed as concentration required to double the thrombin generation time; type: functional
[2] = Volume of distribution in rat; type: ADME, organism-based; conditions: in vivo
[3] = Inhibition of kallikrein
[4] = Inhibition of trypsin
Prothrombin = Prothrombin (Homo sapiens, UniProt P00734); assay: Inhibition of thrombin
[5] = biological target: Tissue-type plasminogen activator (Homo sapiens, UniProt P00750); assay: Inhibition of tissue plasminogen activator
Plasminogen = Plasminogen (Homo sapiens, UniProt P00747); assay: Inhibition of plasmin
[6] = biological target: Vitamin K-dependent protein C (Homo sapiens) (UniProt P04070); assay: Inhibition of activated protein C
Coagulation factor X = Coagulation factor X (Homo sapiens, UniProt P00742); assay: Inhibition of Factor 10a
[7] = Half life in Beagle dog at 0.1 mg/kg, iv and 0.5 mg/kg, po; conditions: in vivo
[8] = Clearance in Sprague-Dawley rat at 0.4 mg/kg, iv and 6 mg/kg, po; type: ADME, organism-based; conditions: in vivo
Procedure, shortened: (§1)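 Sprague–Dawley rats dosed 0.4 mg/kg IV and 6 mg/kg PO. Derived PK parameters: F (%), t1/2 (h), CL (mL/min/kg), Vd (L/kg).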

[9] = Oral bioavailability in Beagle dog at 0.5 mg/kg; type: ADME, organism-based, Canis lupus familiaris; conditions: in vivo
Procedure, shortened: (§2)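 Beagle dogs dosed 0.1 mg/kg IV and 0.5 mg/kg PO. Derived PK parameters: F (%), t1/2 (h), CL (mL/min/kg), Vd (L/kg).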

[10] = Half life in Sprague-Dawley rat at 0.4 mg/kg, iv and 6 mg/kg, po; type: ADME, organism-based; conditions: in vivo; procedure, shortened: as §1
[11] = Volume of distribution in Sprague-Dawley rat at 0.4 mg/kg, iv and 6 mg/kg, po; type: ADME, organism-based; conditions: in vivo; procedure, shortened: as §1
[12] = Volume of distribution in Beagle dog at 0.1 mg/kg, iv and 0.5 mg/kg, po; type: ADME, organism-based, Canis lupus familiaris; conditions: in vivo; procedure, shortened: as §2
[13] = Clearance in Beagle dog at 0.1 mg/kg, iv and 0.5 mg/kg, po; type: ADME, organism-based, Canis lupus familiaris; conditions: in vivo; procedure, shortened: as §2
[14] = Oral bioavailability in Sprague-Dawley rat at 6 mg/kg; type: ADME, organism-based; conditions: in vivo; procedure, shortened: as §1
[15] = Protein binding in human plasma; type: ADME, cell-free; conditions: read-out: PB (converted)
Procedure, shortened: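 Plasma protein binding measured by ultrafiltration. Working solution added 1/100 to EDTA human plasma to a final 10 µM, incubated 37 °C for 30 min. Triplicate aliquots were centrifuged through filter devices for 25 min at 32 °C. Filtrate was mixed with acetonitrile containing internal standard and quantified by LC/MS/MS against standards prepared in ultrafiltered plasma.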

Sequence of Coagulation factor X (P00742 41-179 limits assumed): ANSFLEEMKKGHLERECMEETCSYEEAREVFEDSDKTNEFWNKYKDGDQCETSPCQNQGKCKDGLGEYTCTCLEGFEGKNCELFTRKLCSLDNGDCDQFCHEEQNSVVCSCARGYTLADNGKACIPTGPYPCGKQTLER
Sequence of Coagulation factor X (P00742 235-488 limits assumed): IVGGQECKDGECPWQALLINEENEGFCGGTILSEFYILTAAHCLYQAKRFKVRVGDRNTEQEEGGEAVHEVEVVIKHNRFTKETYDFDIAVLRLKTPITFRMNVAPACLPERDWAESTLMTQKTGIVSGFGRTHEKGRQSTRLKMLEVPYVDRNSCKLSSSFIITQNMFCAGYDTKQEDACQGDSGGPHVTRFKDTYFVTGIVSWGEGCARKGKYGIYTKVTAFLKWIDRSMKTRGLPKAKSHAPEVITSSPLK
Sequence of Tissue-type plasminogen activator (P00750 whole entry): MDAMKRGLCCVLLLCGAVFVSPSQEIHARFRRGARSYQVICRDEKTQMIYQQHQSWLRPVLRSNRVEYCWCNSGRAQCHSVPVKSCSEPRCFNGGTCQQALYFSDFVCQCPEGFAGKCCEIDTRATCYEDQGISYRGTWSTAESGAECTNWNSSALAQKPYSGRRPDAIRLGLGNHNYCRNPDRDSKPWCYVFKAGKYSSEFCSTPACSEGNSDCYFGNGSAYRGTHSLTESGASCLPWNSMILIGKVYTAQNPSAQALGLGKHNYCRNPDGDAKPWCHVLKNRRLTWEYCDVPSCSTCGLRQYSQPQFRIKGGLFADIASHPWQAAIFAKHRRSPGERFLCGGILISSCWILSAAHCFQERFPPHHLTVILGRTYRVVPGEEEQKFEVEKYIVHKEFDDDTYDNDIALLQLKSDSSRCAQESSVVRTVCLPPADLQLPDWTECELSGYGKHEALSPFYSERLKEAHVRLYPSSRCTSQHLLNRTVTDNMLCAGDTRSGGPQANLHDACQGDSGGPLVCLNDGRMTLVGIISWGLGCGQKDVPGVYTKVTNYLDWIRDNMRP
Sequence of Plasminogen (P00747 97-580 limits assumed): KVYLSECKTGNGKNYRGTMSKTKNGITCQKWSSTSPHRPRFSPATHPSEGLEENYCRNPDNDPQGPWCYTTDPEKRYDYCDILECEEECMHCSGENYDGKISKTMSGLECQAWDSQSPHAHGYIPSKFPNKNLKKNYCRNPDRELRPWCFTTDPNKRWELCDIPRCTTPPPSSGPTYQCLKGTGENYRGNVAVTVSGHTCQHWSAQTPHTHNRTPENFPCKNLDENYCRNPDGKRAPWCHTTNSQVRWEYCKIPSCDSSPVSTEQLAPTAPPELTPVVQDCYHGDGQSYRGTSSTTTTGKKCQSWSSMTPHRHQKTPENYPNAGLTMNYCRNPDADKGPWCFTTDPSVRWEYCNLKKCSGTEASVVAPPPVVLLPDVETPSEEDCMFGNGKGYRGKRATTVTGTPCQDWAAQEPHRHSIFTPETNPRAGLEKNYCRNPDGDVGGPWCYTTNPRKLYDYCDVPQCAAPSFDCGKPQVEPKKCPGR
Sequence of Plasminogen (P00747 581-810 limits assumed): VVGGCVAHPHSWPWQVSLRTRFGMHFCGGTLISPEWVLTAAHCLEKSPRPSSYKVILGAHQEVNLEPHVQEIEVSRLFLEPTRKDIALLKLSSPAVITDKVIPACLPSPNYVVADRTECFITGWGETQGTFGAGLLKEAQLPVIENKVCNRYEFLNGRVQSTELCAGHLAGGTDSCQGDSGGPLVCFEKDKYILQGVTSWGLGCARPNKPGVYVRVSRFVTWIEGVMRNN

**Q.** What does the source list for `N=C1NCCN1Cc1ccc(C(=O)Nc2ccc(Cl)cc2C(=O)Nc2ccc(Cl)cn2)cc1`?
**A.** bioavailability [1]: < 1%; Activity (Plasma): 0.58 µM

**Q.** For `NS(=O)(=O)c1ccccc1-c1ccc(C(=O)Nc2ccccc2C(=O)Nc2ccc(Cl)cn2)cc1`, which bioavailability [1] is on record?
**A.** 35%

**Q.** What about the Activity (Plasma) of the same compound?
**A.** >5 µM

**Q.** For `N=C1OCCN1Cc1ccc(C(=O)Nc2ccc(Cl)cc2C(=O)Nc2ccc(Cl)cn2)cc1`, which Vd [2] is on record?
**A.** 13.6 L/kg

**Q.** What about the Activity (Plasma) of the same compound?
**A.** 0.56 µM

**Q.** With `N=C(N)c1ccc(C(=O)Nc2ccccc2C(=O)Nc2ccc(Cl)cn2)cc1` as the compound, how does the IC50 [3] read?
**A.** 4900 nM

**Q.** What about the bioavailability [1] of the same compound?
**A.** < 5%

**Q.** And the IC50 [4]?
**A.** > 10000 nM

**Q.** And the IC50 (Prothrombin)?
**A.** > 10000 nM

**Q.** What about the IC50 [5] of the same compound?
**A.** > 10000 nM

**Q.** And the IC50 (Plasminogen)?
**A.** > 10000 nM

**Q.** What about the IC50 [6] of the same compound?
**A.** > 10000 nM

**Q.** And the IC50 (Coagulation factor X)?
**A.** 4 nM

**Q.** With `CONC(=N)c1ccc(C(=O)Nc2ccccc2C(=O)Nc2ccc(Cl)cn2)cc1` as the compound, how does the IC50 (Coagulation factor X) read?
**A.** 290 nM

**Q.** Which IC50 (Coagulation factor X) does the source give for `N=C(NN)c1ccc(C(=O)Nc2ccccc2C(=O)Nc2ccc(Cl)cn2)cc1` here?
**A.** 25 nM

**Q.** Which IC50 (Coagulation factor X) does the source give for `CN(C)NC(=N)c1ccc(C(=O)Nc2ccccc2C(=O)Nc2ccc(Cl)cn2)cc1` here?
**A.** 30 nM

**Q.** With `N=C(c1ccc(C(=O)Nc2ccccc2C(=O)Nc2ccc(Cl)cn2)cc1)N1CCS(=O)(=O)CC1` as the compound, how does the IC50 (Coagulation factor X) read?
**A.** 256 nM

**Q.** With `N=C(c1ccc(C(=O)Nc2ccccc2C(=O)Nc2ccc(Cl)cn2)cc1)N1CCOCC1` as the compound, how does the IC50 (Coagulation factor X) read?
**A.** 7 nM

**Q.** Which IC50 (Coagulation factor X) does the source give for `N=C(c1ccc(C(=O)Nc2ccccc2C(=O)Nc2ccc(Cl)cn2)cc1)N1CCSCC1` here?
**A.** 12 nM

**Q.** Which IC50 (Coagulation factor X) does the source give for `CN1CCN(C(=N)c2ccc(C(=O)Nc3ccccc3C(=O)Nc3ccc(Cl)cn3)cc2)CC1` here?
**A.** 714 nM

**Q.** What does the source list for `CN1CCN=C1c1ccc(C(=O)Nc2ccccc2C(=O)Nc2ccc(Cl)cn2)cc1`?
**A.** half-life [7]: 2.2 h; Activity (Plasma): 1.1 µM; clearance [8]: 7.1 mL/min/kg; bioavailability [9]: 50%; half-life [10]: > 6 h; Vd [11]: 3.7 L/kg; Vd [12]: 9.2 L/kg; clearance [13]: 49.6 mL/min/kg; IC50 (Coagulation factor X): 20 nM; bioavailability [14]: 22%; fraction unbound [15]: 0.18

**Q.** Which IC50 (Coagulation factor X) does the source give for `CCN1CCN=C1c1ccc(C(=O)Nc2ccccc2C(=O)Nc2ccc(Cl)cn2)cc1` here?
**A.** 64 nM

**Q.** For `O=C(Nc1ccccc1C(=O)Nc1ccc(Cl)cn1)c1ccc(C2=NCCCN2)cc1`, which IC50 (Coagulation factor X) is on record?
**A.** 226 nM

**Q.** For `CN(C)C(=N)c1ccc(C(=O)Nc2ccccc2C(=O)Nc2ccc(Cl)cn2)cc1`, which half-life [7] is on record?
**A.** 3.5 h

**Q.** And the Activity (Plasma)?
**A.** 0.54 µM

**Q.** What about the clearance [8] of the same compound?
**A.** 16.8 mL/min/kg

**Q.** And the bioavailability [9]?
**A.** 69%

**Q.** And the half-life [10]?
**A.** 4.3 h

**Q.** And the Vd [11]?
**A.** 6.3 L/kg

**Q.** What about the Vd [12] of the same compound?
**A.** 13.7 L/kg

**Q.** What about the clearance [13] of the same compound?
**A.** 45.7 mL/min/kg

**Q.** What about the fraction unbound [15] of the same compound?
**A.** 0.27

**Q.** With `CN1CCCN=C1c1ccc(C(=O)Nc2ccccc2C(=O)Nc2ccc(Cl)cn2)cc1` as the compound, how does the IC50 (Coagulation factor X) read?
**A.** 78 nM

**Q.** For `CCN(C)C(=N)c1ccc(C(=O)Nc2ccccc2C(=O)Nc2ccc(Cl)cn2)cc1`, which IC50 (Coagulation factor X) is on record?
**A.** 6 nM

**Q.** Which IC50 (Coagulation factor X) does the source give for `N=C(c1ccc(C(=O)Nc2ccccc2C(=O)Nc2ccc(Cl)cn2)cc1)N1CCCC1` here?
**A.** 8 nM

**Q.** Which IC50 (Coagulation factor X) does the source give for `CCN(CC)C(=N)c1ccc(C(=O)Nc2ccccc2C(=O)Nc2ccc(Cl)cn2)cc1` here?
**A.** 10 nM

**Q.** For `CCNC(=N)c1ccc(C(=O)Nc2ccccc2C(=O)Nc2ccc(Cl)cn2)cc1`, which IC50 (Coagulation factor X) is on record?
**A.** 93 nM

**Q.** For `N=C(c1ccc(C(=O)Nc2ccccc2C(=O)Nc2ccc(Cl)cn2)cc1)N1CCC1`, which IC50 (Coagulation factor X) is on record?
**A.** 8 nM

**Q.** With `N=C(c1ccc(C(=O)Nc2ccccc2C(=O)Nc2ccc(Cl)cn2)cc1)N1CCNCC1` as the compound, how does the IC50 (Coagulation factor X) read?
**A.** 38 nM

**Q.** For `N=C(c1ccc(C(=O)Nc2ccccc2C(=O)Nc2ccc(Cl)cn2)cc1)N1CCCCC1`, which Activity (Plasma) is on record?
**A.** 0.36 µM

**Q.** What about the clearance [8] of the same compound?
**A.** 32.2 mL/min/kg

**Q.** And the half-life [10]?
**A.** 6 h

**Q.** What about the Vd [11] of the same compound?
**A.** 16.7 L/kg

**Q.** What about the IC50 (Coagulation factor X) of the same compound?
**A.** 3 nM

**Q.** What about the bioavailability [14] of the same compound?
**A.** 18%

**Q.** And the fraction unbound [15]?
**A.** 0.11

**Q.** Which IC50 (Coagulation factor X) does the source give for `N=C(NO)c1ccc(C(=O)Nc2ccccc2C(=O)Nc2ccc(Cl)cn2)cc1` here?
**A.** 35 nM

**Q.** With `O=C(Nc1ccccc1C(=O)Nc1ccc(Cl)cn1)c1ccc(C2=NCCN2)cc1` as the compound, how does the IC50 (Coagulation factor X) read?
**A.** 316 nM

**Q.** Which IC50 (Coagulation factor X) does the source give for `CCCN(C)C(=N)c1ccc(C(=O)Nc2ccccc2C(=O)Nc2ccc(Cl)cn2)cc1` here?
**A.** 9 nM

**Q.** With `CNC(=N)c1ccc(C(=O)Nc2ccccc2C(=O)Nc2ccc(Cl)cn2)cc1` as the compound, how does the IC50 (Coagulation factor X) read?
**A.** 23 nM
